From ChEMBL document CHEMBL2346536, “Biscatecholate-monohydroxamate mixed ligand siderophore-carbacephalosporin conjugates are selective sideromycin antibiotics that target Acinetobacter baumannii” (2013) come the findings set out here.

One assay relates to Klebsiella pneumoniae. Put plainly: Antibacterial activity against Klebsiella pneumoniae ATCC 700603 after 18 hrs by broth microdilution method. The note with it: ATCC 700603, 18 h. It counts as functional. In short, it runs like this:
(§1)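 Broth microdilution MICs per CLSI guidelines, read by visual end point; each compound tested in triplicate.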

The test system of assay [1] is Acinetobacter baumannii. Put plainly: Antibacterial activity against Acinetobacter baumannii ATCC 17961 after 18 hrs by broth microdilution method. Format: functional. The note with it: ATCC 17961, 18 h. In short, it runs like this: as §1
A further assay has as its system Klebsiella aerogenes. Put plainly: Antibacterial activity against Enterobacter aerogenes ATCC 35029 after 18 hrs by broth microdilution method. The note with it: ATCC 35029, 18 h. It counts as functional. The essentials: as §1
The test system of another assay is Escherichia coli. The assay is described as follows: Antibacterial activity against Escherichia coli ATCC 25922 after 18 hrs by broth microdilution method. It counts as functional. The note with it: ATCC 25922, 18 h. In short, it runs like this:
as §1

The test system of the next assay is Enterococcus faecium. The assay is described as follows: Antibacterial activity against Enterococcus faecium NCTC 7171 after 18 hrs by broth microdilution method. Format: functional. The note with it: NCTC 7171, 18 h. The essentials:
as §1

In the next assay the test system is Pseudomonas aeruginosa. Put plainly: Antibacterial activity against Pseudomonas aeruginosa ATCC 27853 after 18 hrs by broth microdilution method. The note with it: ATCC 27853, 18 h. It counts as functional. The essentials:
as §1

The test system of assay [2] is Staphylococcus aureus. The assay is described as follows: Antibacterial activity against Staphylococcus aureus SG 511 after 18 hrs by broth microdilution method. It counts as functional. The note with it: SG 511, 18 h. The essentials: as §1
The subject of assay [3] is Staphylococcus aureus. The assay is described as follows: Antibacterial activity against Staphylococcus aureus SG 511 in Fe(3)-supplemented Mueller-Hinton no.2 broth media assessed as diameter of growth inhibition zone after 18 to 24 hrs by agar diffusion assay. It counts as functional, organism-based. In short, it runs like this:
(§2)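 Modified Kirby–Bauer agar diffusion on Mueller–Hinton no. 2 agar, made iron-deficient with 100 μM 2,2′-bipyridine or iron-supplemented with 100 μM FeCl₃. Read-out was growth inhibition zone diameter (mm), averaged over three independent trials.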

In assay [4] the test system is Acinetobacter baumannii. Put plainly: Antibacterial activity against Acinetobacter baumannii ATCC 17961 in Fe(3)-deficient Mueller-Hinton no.2 broth media assessed as diameter of growth inhibition zone after 18 to 24 hrs by agar diffusion assay. It counts as functional. In short, it runs like this:
as §2

For assay [5], the system named is Staphylococcus aureus. Put plainly: Antibacterial activity against Staphylococcus aureus SG 511 in Fe(3)-deficient Mueller-Hinton no.2 broth media after 18 hrs by broth microdilution method. It counts as functional. The note with it: SG 511, 18 h. In short, it runs like this:
(§3)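 CLSI broth microdilution in cation-adjusted Mueller–Hinton no. 2 broth. The iron-deficient broth contained 100 μM 2,2′-bipyridine and the iron-supplemented broth 100 μM FeCl₃. MIC was read by visual end point, each compound in triplicate.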

For assay [6], the system named is Acinetobacter baumannii. Put plainly: Antibacterial activity against Acinetobacter baumannii ATCC 17961 at 0.5 mM after 18 to 24 hrs by agar diffusion assay in presence of Fe3-complex of N-[5-(3-{[4-(2,3-Dihydroxy-benzoylamino)-butyl]-[3-(2,3-dihydroxy-benzoylamino)-propyl]-carbamoyl}-propionylamino)-pentyl]-N-hydroxy-succinamic acid. Format: functional, organism-based. In short, it runs like this: (§4)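 Paper-strip competition on agar. LB cultures grown 18–24 h were suspended in 0.9% saline at […] (0.5 McFarland), then 0.1 mL was mixed into 34 mL MHII agar + 2,2′-bipyridine at 47 °C. Strips were soaked in 0.5 mM sideromycin or 2.0 mM siderophore (1:10 DMSO:MeOH). Plates ran 37 °C for 18–24 h and were photographed at 48 h.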

The subject of assay [7] is Staphylococcus aureus. Put plainly: Antibacterial activity against Staphylococcus aureus SG 511 at 0.5 mM after 18 to 24 hrs by agar diffusion assay in presence of Fe3-complex of N-[5-(3-{[4-(2,3-Dihydroxy-benzoylamino)-butyl]-[3-(2,3-dihydroxy-benzoylamino)-propyl]-carbamoyl}-propionylamino)-pentyl]-N-hydroxy-succinamic acid. It counts as functional, organism-based. In short, it runs like this:
as §4

For assay [8], the system named is Acinetobacter baumannii. The assay is described as follows: Antibacterial activity against Acinetobacter baumannii ATCC 17961 in Fe(3)-deficient Mueller-Hinton no.2 broth media after 18 hrs by broth microdilution method. It counts as functional. The note with it: ATCC 17961, 18 h. In short, it runs like this: as §3
Assay [9] has as its system Acinetobacter baumannii. The assay is described as follows: Antibacterial activity against Acinetobacter baumannii ATCC 17961 in Fe(3)-supplemented Mueller-Hinton no.2 broth media assessed as diameter of growth inhibition zone after 18 to 24 hrs by agar diffusion assay. It counts as functional. In short, it runs like this: as §2
The test system of assay [10] is Acinetobacter baumannii. The assay is described as follows: Antibacterial activity against Acinetobacter baumannii ATCC 17961 at 0.5 mM after 18 to 24 hrs by agar diffusion assay in presence of N-[5-(3-{[4-(2,3-Dihydroxy-benzoylamino)-butyl]-[3-(2,3-dihydroxy-benzoylamino)-propyl]-carbamoyl}-propionylamino)-pentyl]-N-hydroxy-succinamic acid. It counts as functional, organism-based. The essentials:
as §4

Assay [11] has as its system Staphylococcus aureus. Put plainly: Antibacterial activity against Staphylococcus aureus SG 511 at 0.5 mM after 18 to 24 hrs by agar diffusion assay in presence of N-[5-(3-{[4-(2,3-Dihydroxy-benzoylamino)-butyl]-[3-(2,3-dihydroxy-benzoylamino)-propyl]-carbamoyl}-propionylamino)-pentyl]-N-hydroxy-succinamic acid. It counts as functional, organism-based. The essentials:
as §4

Assay [12] relates to Acinetobacter baumannii. The assay is described as follows: Antibacterial activity against Acinetobacter baumannii ATCC 17961 in Fe(3)-supplemented Mueller-Hinton no.2 broth media after 18 hrs by broth microdilution method. It counts as functional. The note with it: ATCC 17961, 18 h. In short, it runs like this:
as §3

The subject of assay [13] is Staphylococcus aureus. The assay is described as follows: Antibacterial activity against Staphylococcus aureus SG 511 in Fe(3)-supplemented Mueller-Hinton no.2 broth media after 18 hrs by broth microdilution method. It counts as functional. The note with it: SG 511, 18 h. The essentials: as §3
Assay [14] concerns Staphylococcus aureus. Put plainly: Antibacterial activity against Staphylococcus aureus SG 511 in Fe(3)-deficient Mueller-Hinton no.2 broth media assessed as diameter of growth inhibition zone after 18 to 24 hrs by agar diffusion assay. It counts as functional, organism-based. The essentials:
as §2

Values after ≈ are worked out from the molar mass of the structure shown. Active and inactive are the calls of the source. The rule behind the calls is not given here.

For the compound `O=C(O)CCC(=O)N(O)CCCCCNC(=O)CCC(=O)N(CCCCNC(=O)c1cccc(O)c1O)CCCNC(=O)c1cccc(O)c1O`, the MIC against Klebsiella pneumoniae, in the assay on Acinetobacter baumannii [1], against Klebsiella aerogenes, against Escherichia coli, in the assay with Enterococcus faecium and with Pseudomonas aeruginosa was greater than 128 µM each time. This compound displayed a minimal inhibitory concentration (MIC) against Staphylococcus aureus [2] greater than 128 µM.
With `O=C(CCC(=O)N(CCCCNC(=O)c1cccc(O)c1O)CCCNC(=O)c1cccc(O)c1O)NCCCCCN(O)C(=O)CCC(=O)N[C@H](C(=O)N[C@@H]1C(=O)N2C(C(=O)O)=C(Cl)CC[C@H]12)c1ccccc1`, the MIC was greater than 128 µM against Klebsiella pneumoniae; 0.125 µM (≈ 0.131 µg/mL) in the assay on Acinetobacter baumannii [1]; 32 µM (≈ 33.6 µg/mL) with Staphylococcus aureus [5]; greater than 128 µM with Klebsiella aerogenes; 8 µM (≈ 8.4 µg/mL) in the assay with Escherichia coli; greater than 128 µM in the assay with Enterococcus faecium. Moreover, the minimum inhibitory concentration (MIC) in the assay with Pseudomonas aeruginosa was greater than 128 µM; with Acinetobacter baumannii [8] it was 7.8 nM (≈ 0.00819 µg/mL); against Staphylococcus aureus [2], 32 µM (≈ 33.6 µg/mL); in the assay with Acinetobacter baumannii [12] it was 0.5 µM (≈ 0.525 µg/mL); in the assay on Staphylococcus aureus [13] it was 64 µM (≈ 67.2 µg/mL). The result in the assay on Staphylococcus aureus [3], in the assay on Staphylococcus aureus [7], with Staphylococcus aureus [11] and with Staphylococcus aureus [14] was Active. Moreover, the “diameter of the inhibition zone (DIZ)” value in the assay on Acinetobacter baumannii [4] came to 20.6 mm; in the assay with Acinetobacter baumannii [9], 16.2 mm. Moreover, the result in the assay on Acinetobacter baumannii [6] and in the assay on Acinetobacter baumannii [10] was inactive.
On to `O=C(O)c1cn(C2CC2)c2cc(N3CCNCC3)c(F)cc2c1=O` [CIPROFLOXACIN], for which the MIC against Klebsiella pneumoniae is 0.25 µM (≈ 0.0828 µg/mL); against Acinetobacter baumannii [1] it was 0.25 µM (≈ 0.0828 µg/mL); in the assay with Klebsiella aerogenes it was less than 0.015 µM; against Escherichia coli, less than 0.015 µM; against Enterococcus faecium, 8 µM (≈ 2.65 µg/mL); against Pseudomonas aeruginosa it was 0.125 µM (≈ 0.0414 µg/mL). In the assay with Staphylococcus aureus [2], this compound showed an MIC of 0.5 µM (≈ 0.166 µg/mL).
Take `N[C@@H](C(=O)N[C@@H]1C(=O)N2C(C(=O)O)=C(Cl)CC[C@H]12)c1ccccc1` [LORACARBEF ANHYDROUS]: the MIC is 128 µM (≈ 44.8 µg/mL) against Klebsiella pneumoniae; greater than 128 µM with Acinetobacter baumannii [1]; greater than 128 µM against Klebsiella aerogenes; 2 µM (≈ 0.7 µg/mL) with Escherichia coli; 32 µM (≈ 11.2 µg/mL) with Enterococcus faecium; greater than 128 µM against Pseudomonas aeruginosa. Moreover, in the assay with Staphylococcus aureus [2], inhibition of growth (MIC) required 1 µM (≈ 0.35 µg/mL).
`O=C(CCC(=O)N(CCCCNC(=O)c1cccc(O)c1O)CCCNC(=O)c1cccc(O)c1O)NCCCCCN(O)C(=O)CCC(=O)N1CCN(c2cc3c(cc2F)c(=O)c(C(=O)O)cn3C2CC2)CC1`: the MIC in the assay with Klebsiella pneumoniae, against Acinetobacter baumannii [1], in the assay with Klebsiella aerogenes, in the assay with Escherichia coli, in the assay with Enterococcus faecium and against Pseudomonas aeruginosa was greater than 128 µM each time. In the assay with Staphylococcus aureus [2], the MIC is greater than 128 µM.
